Source: PubChem BioAssay (several laboratories)
In the library only some 2.6% were active in any assay of this set; here they are far more common.
AHR activator: activators of human aryl hydrocarbon receptor. activation, % at 5 µM. AID 2796. 2.5% of 320,000 active. AHR-responsive luciferase reporter cells, luminescence; in the data active means activation above about 47%;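 further: 0% = vehicle wells and 100% = reference agonist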
PolyA inh: inhibitors of polyadenylation in S. cerevisiae; S. cerevisiae SKY197-pL101 polyadenylation reporter, beta-gal luminescence; efflux-impaired pdr1/pdr3 knockout yeast; score 100 = 6 SD above DMSO; activity score, % at 12 µM; 0.02% of 300,000 active; AID 1875;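 active means lowest replicate activity score at least 50, where 100 means six control SD above control mean; inconclusive means lowest score under 50 but half or more replicates reach 50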;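 further: yeast exposed to compound for 9 h at 30 °C; higher score means more reporter readthrough which indicates perturbed polyadenylation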
proCasp7 act: activates human procaspase-7, counter-screen for procaspase-3 activators; 0.093% of 330,000 active; recombinant procaspase-7, Ac-DEVD-pNA absorbance 405 nm; D23A/D198A/D206A triple mutant, cannot self-cleave; scale: DMSO 0, 5 µM enzyme 100; P55210; activation, % at 8.5 µM;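 active means percent activation above the screen-wide mean plus 3 SD, cut at about 25% in these data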
Target sequence (P55210 whole entry D23A/D198A/D206A): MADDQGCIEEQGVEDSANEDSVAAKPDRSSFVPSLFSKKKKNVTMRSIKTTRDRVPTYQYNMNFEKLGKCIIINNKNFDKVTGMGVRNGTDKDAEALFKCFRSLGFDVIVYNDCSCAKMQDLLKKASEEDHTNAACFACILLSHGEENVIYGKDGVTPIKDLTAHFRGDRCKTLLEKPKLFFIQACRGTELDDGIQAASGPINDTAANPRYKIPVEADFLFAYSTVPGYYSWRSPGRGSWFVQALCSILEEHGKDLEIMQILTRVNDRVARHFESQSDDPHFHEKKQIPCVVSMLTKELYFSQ
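signal = Epi-absorbance of released pNA at 405 nm, two timepoints | assay system = Uncleavable procaspase-7 mutant enzyme | reagent = Ac-DEVD-pNA substrate, 400 µM as added | times = 1 h enzyme–compound preincubation and 2 h substrate reaction, both 25 °C | benchmarks = low DMSO alone, high DMSO plus 5 µM PC-7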
procasp3 activ: activates human procaspase-3; AID 463141; 0.11% of 330,000 active; activation, % at 8.5 µM; recombinant procaspase-3 D3A, Ac-DEVD-pNA absorbance 405 nm; P42574;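 active means activation above the mean of all tested compounds plus 3 SD, cut at about 21% in these data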;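 further: 0% = DMSO alone and 100% = DMSO wells spiked with extra 5 µM PC-3 D3A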
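Assay system: Procaspase-3 D3A mutant, all three cleavage aspartates alanine. Buffer or medium: Zinc-free HEPES saline buffer with Triton X-100. Times: 1 h compound preincubation, 2 h substrate hydrolysis at 25 °C. Measured by: 405 nm absorbance of p-nitroaniline, reads at 0 and 120 min. Read-out basis: percent activation relative to control range. Replicates: singlicate.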
* = called active by the depositor; u = inconclusive; x = no result given.

SMILES | AHR activator | PolyA inh | proCasp7 act | procasp3 activ
O=c1c2ccccc2nc(SCCN2CCOCC2)n1CCc1ccccc1 | 52* | 15 | 4 | 2
Cc1nn(-c2nc3ccccc3s2)c(N)c1-c1ccc(Cl)cc1 | 77* | 10 | 1 | -1
Cc1ccccc1Cn1cc(NC(=O)c2cc(-c3cccs3)on2)cn1 | 14 | 15 | 7 | 3
CCC(=O)Nc1ccc(C(=O)CSc2nc3ccccc3cc2CC)cc1 | 51* | x | 2 | -9
O=C1CCCc2nc3c(cc21)C(O)Oc1ccccc1-3 (stereo not drawn) | 9 | 15 | 7 | -2
O=C1C=C(c2cccc(CO)c2)C[C@@H](c2ccc3c(c2)OCO3)C1 | 73* | x | 12 | 1
CSc1ncccc1C(=O)N1CCN(S(=O)(=O)c2ccc(F)cc2)CC1 | -1 | 12 | -4 | -14
CCCCn1c(N)c(N(CC(C)C)C(=O)c2ccc(F)c(S(=O)(=O)N3CCOCC3)c2)c(=O)[nH]c1=O | 1 | -5 | -1 | -1
COc1ccc(-c2nc(-c3cccnc3)no2)cc1OC | -4 | -8 | 0 | 0
COc1ccc(/C=N/NC(=S)Nc2cc(C(F)(F)F)ccc2Cl)cc1 | 54* | -6 | 1 | -2
O=C1c2ccccc2C(=O)C1c1ccc2ccccc2n1 | 60* | -32 | -1 | -3
CCCNC(=O)c1cc2c3ccccc3n(C)c2s1 | 52* | -13 | -8 | -6
Cc1ccc2nc(-c3ccc(SCC(=O)N4CCc5ccccc54)nc3)[nH]c2c1 | 59* | 4 | 13 | -1
Nc1ccc2nn(-c3cccc4ccccc34)nc2c1 | 48* | 12 | 5 | 5
COC(=O)N/N=C\c1ccc(OC/C=C/c2ccccc2)c(OC)c1 | 51* | -1 | -1 | 3
O=C(Nc1ccc2ccccc2c1)c1cccc([N+](=O)[O-])c1 | 68* | -9 | -2 | -2
O=[N+]([O-])c1ccc(O)c(/C=N/n2cnc3ccccc32)c1 | 56* | -17 | -2 | 0
C[C@H](NC(=O)c1ncn(C)c1C(=O)N[C@@H](C)c1ccccc1)c1ccccc1 | 8 | x | -5 | -1
CCCCn1c(/C=N/Nc2nc3ccccc3[nH]2)nc2ccccc21 | 73* | -45 | 2 | 25*
O=C(CSc1nc2ncc(Cl)cc2[nH]1)c1c[nH]c2ccccc12 | 60* | 0 | -3 | 5
CNC(=S)N/N=C/c1ccccc1Cl | 60* | 12 | 7 | 0
FC(F)(F)c1nnc(-c2ccccc2)nc1Sc1ccccc1 | 6 | -17 | 9 | 2
c1ccc(-c2ccc(C3=Nn4c(nnc4-c4cc(-c5ccccc5)n[nH]4)SC3)cc2)cc1 | 31 | 16 | 6 | 2
Cc1[nH]n(-c2ccccc2)c(=O)c1N=Nc1nccs1 | 86* | 13 | -14 | -10
CC1CCCC(NC(=O)c2ccc(F)c(S(=O)(=O)N3CCOCC3)c2)C1C (stereo not drawn) | 1 | 3 | -4 | 12
SMILES | AHR activator | PolyA inh | proCasp7 act | procasp3 activ
COc1ccc(CNC(=O)c2cnn3c(C(F)F)cc(C)nc23)cc1OC | 52* | 14 | 8 | 4
Cc1cc(/C=C(\C#N)C(=O)NCc2ccco2)c(C)[nH]1 | 9 | 2 | -1 | 6
O=C(Nc1cccc(NC(=O)c2cccnc2)c1)c1cccnc1 | 41 | -1 | 1 | -5
Cc1ccc2cc(/C=N/Nc3nc4ccccc4[nH]3)c(Cl)nc2c1 | x | -15 | x | x
Cc1[nH]c2ccccc2c1C(=O)CSc1ccc(F)cc1 | 37 | 13 | -13 | 4
COc1cc(NC(=O)c2ccccc2)c(OC)cc1NC(=O)CN1CCOCC1 | 29 | 11 | 11 | -1
Nn1c(SCC(=O)NNC(=O)c2ccccc2)nnc1-c1ccccc1F | 3 | 5 | -2 | 0
CCOc1ccccc1NC(=O)c1ccc2c(c1)C(=O)N(CC(C)C)C2=O | 50* | -12 | 1 | -9
Cc1[nH]c2ccccc2c1/C=N/NC(=O)c1cccc(F)c1 | 43 | 3 | 4 | -3
COc1ccc(NC(=O)c2oc3ccccc3c2C)cn1 | 51* | -28 | 1 | 9
COc1ccc(NC(=O)Nc2ccc(OC)cc2)cc1 | 1 | -18 | 4 | -3
COc1ccc(S(=O)(=O)Nc2c(C(=O)O)[nH]c3ccccc23)cc1OC | 55* | 4 | -6 | 1
